Calls of active or inactive are those of the source. The calls are words filed in the database; no cut-off is given here.
Assays:
[1] = Antioxidant activity assessed as inhibition of AAPH-induced lipid peroxidation at 0.1 mM by UV spectrophotometric analysis; type: functional
[2] = Antioxidant activity against AAPH-induced lipid peroxidation assessed as induction time of inhibition at 0.1 mM; type: functional
[3] = Antioxidant activity assessed as Fe3+/ascorbic acid-induced hydroxyl radical scavenging activity at 0.1 mM after 30 mins; type: functional
Summary of the method: (§1)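 Tested in vitro at 0.1 mM. The hydroxyl radical line measures competition with DMSO for hydroxyl radicals. Superoxide was generated at pH 7.4 and read as nitroblue tetrazolium reduction to formazan at 560 nm. LOX inhibition was measured by UV absorbance enzyme assay with plant lipoxygenase.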

[4] = Antioxidant activity assessed as superoxide anion radical scavenging activity at 0.1 mM after 10 mins by tetrazolium dye assay; type: functional; summary of the method: as §1
[5] = target: Lipoxygenase (Glycine max) (UniProt Q39829); test: Inhibition of soybean lipoxygenase assessed as conversion of sodium linoleate to 13-hydroperoxylinoleic acid at 0.1 mM by competitive inhibition assay; summary of the method: as §1
[6] = Induction of NO release in phosphate buffer at pH 7.4 at 0.1 mM by Griess assay in presence of L-cysteine; type: physicochemical; conditions: pH 7.4, 100 µM
Summary of the method: (§2)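 Compounds at 100 μM final were dissolved in phosphate buffer pH 7.4 containing L-cysteine. Released NO was measured. Where indicated, 1 mM cysteine and a nitrate reductase/NADPH system were used. Sodium nitroprusside served as reference.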

[7] = Induction of NO release in phosphate buffer at pH 7.4 assessed as nitrite level at 0.1 mM by nitrate reductase/NADPH based Griess assay in presence of L-cysteine; type: physicochemical; conditions: pH 7.4, 100 µM; summary of the method: as §2
[8] = Neuroprotective activity in Sprague-Dawley rat primary cortical neurons assessed as reversal of oxygen-glucose deprivation-induced neuronal damage at 5 mM by treated 4 hrs after OGD challenge measured after 24 hrs MTT assay relative to control; type: functional, cell-based; conditions: Cerebral cortex neuron
Summary of the method: (§3)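 Primary cerebral cortex neurons, cultured 6–8 days, underwent 4 h oxygen–glucose deprivation. Compounds (0.1 μM–10 mM range) were added at the start of a 24 h reperfusion. Viability was read by MTT with untreated control as 100%. Neuroprotection = % recovery from the reperfusion-only value (0%) to control (100%). Three to five independent experiments; mean ± SEM.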

[9] = Neuroprotective activity in Sprague-Dawley rat primary cortical neurons assessed as reversal of oxygen-glucose deprivation-induced neuronal damage treated 4 hrs after OGD challenge measured after 24 hrs MTT assay; type: functional, cell-based; conditions: Cerebral cortex neuron; summary of the method: as §3
[10] = Neuroprotective activity in Sprague-Dawley rat primary cortical neurons assessed as reversal of oxygen-glucose deprivation-induced neuronal damage at 250 uM by treated 4 hrs after OGD challenge measured after 24 hrs by LDH release assay relative to control; type: functional, Cerebral cortex neuron
Summary of the method: (§4)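 Primary cortical neurons, cultured 6–8 days, underwent 4 h oxygen–glucose deprivation followed by 24 h reperfusion. Compounds (1–250 μM) were added at reperfusion. Necrotic death was read as LDH release, normalized to untreated reperfusion cells as 100%. Four independent experiments; mean ± SEM; one-way ANOVA with Holm–Sidak post test.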

[11] = Neuroprotective activity in Sprague-Dawley rat primary cortical neurons assessed as reversal of oxygen-glucose deprivation-induced neuronal damage at 100 uM by treated 4 hrs after OGD challenge measured after 24 hrs by LDH release assay relative to control; type: functional, Cerebral cortex neuron; summary of the method: as §4
Rattus norvegicus = test: Antiinflammatory activity in Fisher 344 rat assessed as inhibition of carrageenan-induced paw edema at 0.01 mmol/kg, ip measured 3.5 hrs after carrageenan challenge; type: functional; conditions: Fisher 344, ip
Summary of the method: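 Percent inhibition of carrageenan-induced rat paw oedema relative to untreated controls. Compounds given at 0.01 mmol/kg. Six animals per group in two independent experiments (n = 6 × 2), reported as mean ± SD. Significance versus controls by Student's t test.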

[12] = tested on: Radical scavenging activity; test: Antioxidant activity assessed as DPPH radical scavenging activity at 0.5 mM after 2 hrs by spectrophotometric analysis; type: functional
Summary of the method: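 DPPH radical test, measuring initial absorbance and absorbance after reaction spectrophotometrically.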

Mus musculus = test: Neuroprotective activity in NMRI mouse assessed as protection against tert-butyl hydroperoxide-mediated lethality at 150 mg/kg, ip administered 30 mins before t-BHP challenge measured after 1 to 24 hrs; type: functional; conditions: route intraperitoneal
[13] = tested on: Radical scavenging activity; test: Antioxidant activity assessed as DPPH radical scavenging activity at 15 uM after 2 hrs by spectrophotometric analysis; type: functional
[14] = Neuroprotective activity in Sprague-Dawley rat primary cortical neurons assessed as reversal of oxygen-glucose deprivation-induced neuronal damage at 100 uM by treated 4 hrs after OGD challenge measured after 24 hrs MTT assay relative to control; type: functional, cell-based; conditions: Cerebral cortex neuron; summary of the method: as §3
[15] = Neuroprotective activity in Sprague-Dawley rat primary cortical neurons assessed as reversal of oxygen-glucose deprivation-induced neuronal damage at 10 uM by treated 4 hrs after OGD challenge measured after 24 hrs MTT assay relative to control; type: functional, cell-based; conditions: Cerebral cortex neuron; summary of the method: as §3
[16] = Neuroprotective activity in Sprague-Dawley rat primary cortical neurons assessed as reversal of oxygen-glucose deprivation-induced neuronal damage at 10 uM by treated 4 hrs after OGD challenge measured after 24 hrs by LDH release assay relative to control; type: functional, Cerebral cortex neuron; summary of the method: as §4
[17] = Neuroprotective activity in Sprague-Dawley rat primary cortical neurons assessed as reversal of oxygen-glucose deprivation-induced neuronal damage at 1 uM by treated 4 hrs after OGD challenge measured after 24 hrs by LDH release assay relative to control; type: functional, Cerebral cortex neuron; summary of the method: as §4
[18] = Permeability of the compound at pH 7.4 by PAMPA; type: ADME; conditions: read-out: permeability
Summary of the method: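 PAMPA-BBB method of Di et al. (passive blood–brain barrier permeation). Effective permeability is reported as Pe in 10−6 cm s−1.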

| Structure (SMILES) | inhibition [1] | TIME [2] [h] | Activity [3] [%] | Activity [4] [%] | inhibition [5] | Activity [6] [%] | Activity [7] [%] | Activity (Mus musculus) [%] | also measured |
| --- | --- | --- | --- | --- | --- | --- | --- | --- | --- |
| CC(C)(C)/[N+]([O-])=C/c1ccccc1 | inactive | 0 | 90 | 15 | 83% | 2 | 4.5 |  | Activity [8]: -13.4%; Activity [9]: inactive; Activity [10]: 73.2%; Activity [11]: 67.82% |
| COc1cc(Br)c(/C=[N+](\[O-])Cc2ccccc2)cc1O | 89% | 1.41 |  | 6 |  | 2 | 2 |  | Activity [9]: inactive |
| CC(Cc1ccc(O)c(O)c1)C(C)Cc1ccc(O)c(O)c1 (stereo not given) |  |  |  |  | 40% |  |  |  |  |
| C/[N+]([O-])=C/c1ccccc1 | 5% | 0.0167 | 77 | 8 | 22% |  |  |  | inhibition in vivo at 10 µmol/kg (Rattus norvegicus): 26.5%; Activity [9]: inactive |
| COc1cc(/C=[N+](\[O-])Cc2ccccc2)ccc1O | 90% | 1.47 | 52 |  |  | 9 | 10 |  | Activity [9]: inactive |
| COc1cc(Br)c(/C=[N+](\[O-])C(C)(C)C)cc1O | 67% | 0.12 | 72 | 11 |  | 2 | 3 |  |  |
| COc1cc(Br)c(/C=[N+](\[O-])Cc2ccccc2)cc1OC | inactive | 0.895 |  | 16 | 21% | 1 | 1 |  |  |
| COc1ccc2c(c1)cc(/C=[N+](\[O-])C(C)(C)C)n2C | 80% | 0.73 | 79.5 | 5 | 31% | 3 | 5 |  |  |
| COc1cc(/C=[N+](/C)[O-])ccc1O | 90% | 0.3 |  | 11 | 59% | 7 | 8 |  | Activity [9]: inactive |
| CC(C)(C)/[N+]([O-])=C/c1cccnc1Br | 40% | 0.133 | 93 | 10 | 88% | 4 | 5.5 |  | inhibition in vivo at 10 µmol/kg (Rattus norvegicus): 23.2% |
| CC(C)(C)/[N+]([O-])=C/c1ccc(Br)o1 |  | 0 | 95 |  | 39% |  |  | 37 | Activity [12]: 0%; Activity [10]: 96.26% |
| [O-]/[N+](=C\c1ccccc1)Cc1ccccc1 | 74% | 0.42 | 97 | 24 |  |  |  |  |  |
| O=C(O)/C=C/c1ccc(O)c(O)c1 |  |  |  | 15 |  |  |  |  |  |
| O=c1c(O)c(-c2ccc(O)c(O)c2)oc2cc(O)cc(O)c12 |  |  |  |  |  |  |  |  | Activity [13]: 94.2% |
| Cc1ccc2nc(Cl)c(/C=[N+](\[O-])Cc3ccccc3)cc2c1 | 37% | 1.3 | 95 | 23 | inactive |  |  | 72 | Activity [12]: 42.3%; Activity [14]: 105%; Activity [15]: 75.7%; Activity [16]: 63.01%; Activity [11]: 66.82% |
| CC(C)(C)/[N+]([O-])=C/c1cccnc1Cl | 37% | 0.497 | 30 | 5 | 59% | 2 | 4 |  |  |

| Structure (SMILES) | inhibition [1] | TIME [2] [h] | Activity [3] [%] | Activity [4] [%] | inhibition [5] | Activity [6] [%] | Activity [7] [%] | Activity (Mus musculus) [%] | also measured |
| --- | --- | --- | --- | --- | --- | --- | --- | --- | --- |
| COc1cc(Br)c(/C=[N+](\[O-])C(C)(C)C)cc1OC | 47% | 0.00867 | 90 | 15 |  | 1 | 2 |  |  |
| C[N+](C)(C)CCOP(=O)(O)OP(=O)([O-])OC[C@H]1O[C@@H](n2ccc(N)nc2=O)[C@H](O)[C@@H]1O [CITICOLINE] |  |  |  |  |  |  |  |  | Activity [14]: 53.2%; Activity [15]: 87.4%; Activity [10]: 84.64%; Activity [11]: 61.26% |
| CC(C)(C)/[N+]([O-])=C/c1ccc(OCCCO[N+](=O)[O-])cc1 | 49% | 0.783 | 54 | 2 | 57% |  |  | 30 | Activity [12]: 0.4%; Activity [11]: 55.57% |
| O=[N+]([O-])OCCOc1ccc(/C=[N+](\[O-])Cc2ccccc2)cc1 | 64% | 0.767 | 100 |  | 21% |  |  | 22 | Activity [17]: 47.48%; Papp [18]: 16.8 ×10⁻⁶ cm/s |
| [O-]/[N+](=C\c1ccc(Br)o1)Cc1ccccc1 |  | 0 |  |  | 17% |  |  | 42 | Activity [12]: 8.6%; Activity [17]: 61.87%; Activity [16]: 114.17% |
| O=[N+]([O-])OCCCOc1ccc(/C=[N+](\[O-])Cc2ccccc2)cc1 | 81% | 0.61 | 98 |  | 30% |  |  | 31 | Activity [14]: 83%; Activity [15]: 77.6%; Activity [16]: 45.37%; Papp [18]: 22 ×10⁻⁶ cm/s |
| CC(C)(C)c1cc(/C=[N+](\[O-])C(C)(C)C)cc(C(C)(C)C)c1O | 9% | 0.29 |  |  | inactive |  |  | 80 | Activity [12]: 78.6% |
| Cc1ccc2nc(Cl)c(/C=[N+](\[O-])C(C)(C)C)cc2c1 | 85% | 0.945 | 100 | 12 | inactive |  |  | 70 | Activity [12]: 1.7%; Activity [17]: 70.17%; Activity [16]: 62.22%; Papp [18]: 15 ×10⁻⁶ cm/s |
| COc1ccc2c(c1)c(CC(=O)O)c(C)n2C(=O)c1ccc(Cl)cc1 [INDOMETHACIN] |  |  |  |  |  |  |  |  | inhibition in vivo at 10 µmol/kg (Rattus norvegicus): 47% |
| COc1cc(/C=C/C(=O)CC(=O)/C=C/c2ccc(O)c(OC)c2)ccc1O |  |  |  |  |  |  |  |  | Activity [13]: 35% |
| CC(C)(C)c1cc(/C=[N+](\[O-])Cc2ccccc2)cc(C(C)(C)C)c1O | 61% | 1.38 | 77 | 8 | inactive |  |  | 82 | Activity [12]: 81.9%; Activity [10]: 56.95%; Activity [11]: 53.8% |
| CC(C)(C)/[N+]([O-])=C/c1c[nH]c2ccccc12 | 57% | 0.36 | 59 | 15 | 42% | 3 | 4.5 |  |  |
| CC(C)(C)/[N+]([O-])=C/c1ccc(OCCO[N+](=O)[O-])cc1 |  | 0 | 98 | 19 | 19% |  |  | 18 | Activity [12]: 0.6%; Activity [10]: 79.21% |
| Cc1c(C)c2c(c(C)c1O)CCC(C)(C(=O)O)O2 (stereo not given) | 63% | 1.03 | 73 |  |  |  |  |  |  |
| COc1cc(/C=[N+](\[O-])Cc2ccccc2)c(Br)cc1O | 87% | 0.697 | 78 | 3 | 24% | 5 | 6 |  |  |

From ChEMBL document CHEMBL2086351, “Α-aryl-N-alkyl nitrones, as potential agents for stroke treatment: synthesis, theoretical calculations, antioxidant, anti-inflammatory, neuroprotective, and brain-blood barrier permeability properties” (J Med Chem, 2012)
